# Published values pooled from the literature.
# Lines come from different studies, so protocols differ.
# Action: inhibitor
# VCP: Transitional endoplasmic reticulum ATPase (VCP, Homo sapiens, UniProt P55072)
# BLK: Tyrosine-protein kinase Blk (BLK, Homo sapiens, UniProt P51451)
# HDAC4: Histone deacetylase 4 (HDAC4, Homo sapiens, UniProt P56524)
# SLC2A9: Solute carrier family 2, facilitated glucose transporter member 9 (SLC2A9, Homo sapiens, UniProt Q9NRM0)
# SLCO1B3: Solute carrier organic anion transporter family member 1B3 (SLCO1B3, Homo sapiens, UniProt Q9NPD5)
# P4HB: Protein disulfide-isomerase (P4HB, Homo sapiens, UniProt P07237)
Compound,target,effect on,technique,time,setting,IC50 [µM]
Cc1cc2c(C(N)=O)cccc2n1-c1nc2c(c(NCc3ccncc3)n1)CCCN2,VCP,enzyme activity,ADP detection,,,0.381
N=C(N)c1ccc(OCCCCCOc2ccc(C(=N)N)cc2)cc1,"Coagulation factor XIII A chain (F13A1, Homo sapiens, UniProt P00488)",enzyme activity,fluorescence,,,> 50
CC#CC(=O)N[C@H]1CCCN(c2c(F)cc(C(N)=O)c3[nH]c(C)c(C)c23)C1,BLK,enzyme activity,,,,0.00692
COc1ccc(N(Cc2csc(-c3ccc(Br)cc3)n2)C(=O)CCCCCC(=O)NO)cc1,HDAC4,enzyme activity,,,,> 10
Cc1cc2c(C(N)=O)cncc2n1-c1nc2c(c(NCc3ccccc3)n1)CCCN2,VCP,enzyme activity,ADP detection,,,0.082
O=C(NO)c1ccc(Cn2cnc3c(Nc4ccc(Cl)cc4)ncnc32)cc1,HDAC4,enzyme activity,,,,3.11
CONC(=O)c1c(C)n(-c2nc3c(c(NCc4ccccc4)n2)CCCN3)c2ccccc12,VCP,enzyme activity,ADP detection,,,1.64
CC(=O)O[C@H]1C(=O)[C@@]2(C)[C@H]([C@H](OC(=O)c3ccccc3)[C@]3(O)C[C@H](OC(=O)[C@H](O)[C@@H](NC(=O)c4ccccc4)c4ccccc4)C(C)=C1C3(C)C)[C@]1(OC(C)=O)CO[C@@H]1C[C@@H]2O,"Solute carrier organic anion transporter family member 1B3 (SLCO1B3, Homo sapiens, UniProt Q9NPD5, M233I)",transporter uptake,radiometric,2 min,,> 100
CCc1oc2cc(F)c(F)cc2c1C(=O)c1cc(Br)c(O)c(Br)c1,SLC2A9,transporter uptake,,,oocytes,17.4
COc1ccc(N(Cc2nc(-c3ccc(F)cc3)cs2)C(=O)CCCCCC(=O)NO)cc1,HDAC4,enzyme activity,,,,> 10
CC(C)n1c(/C=C/C(O)CC(O)CC(=O)O)c(-c2ccc(F)cc2)c2ccccc21 (centres unmarked),SLCO1B3,transporter uptake,radiometric,2 min,,0.109
Nc1cnccc1Nc1ccc(Cl)c(Cl)c1,"G/T mismatch-specific thymine DNA glycosylase (TDG, Homo sapiens, UniProt Q13569)",enzyme activity,,,,> 100
COc1cccc2c1C(=O)c1c(O)c3c(c(O)c1C2=O)C[C@@](O)(C(=O)CO)C[C@@H]3O[C@H]1C[C@H](N)[C@H](O)[C@H](C)O1,"Solute carrier organic anion transporter family member 1B3 (SLCO1B3, Homo sapiens, UniProt Q9NPD5, S112A)",transporter uptake,radiometric,2 min,,> 100
O=C(OC[C@H]1O[C@@H](OC(=O)c2cc(O)c(O)c(O)c2)[C@H](OC(=O)c2cc(O)c(O)c(O)c2)[C@@H](OC(=O)c2cc(O)c(O)c(O)c2)[C@@H]1OC(=O)c1cc(O)c(O)c(O)c1)c1cc(O)c(O)c(O)c1,P4HB,enzyme activity,fluorescence,,,2.9
Cc1cc2c(C(N)=O)cccc2n1-c1nc(NCc2ccccc2)c2c(n1)NC(C)CC2 (centres unmarked),VCP,enzyme activity,ADP detection,,,0.039
O=C(O[C@@H]1[C@@H](O)[C@H](Oc2cc(O)c3c(c2)O[C@H](c2ccccc2)CC3=O)O[C@@H]2COC(=O)c3cc(O)c(O)c(O)c3-c3c(cc(O)c(O)c3O)C(=O)O[C@@H]12)c1cc(O)c(O)c(O)c1,P4HB,enzyme activity,fluorescence,,,1.5
Cc1cc2c(C(=O)O)cccc2n1-c1nc2c(c(NCc3ccccc3)n1)CCCN2,VCP,enzyme activity,ADP detection,,,0.032
C=CC(=O)Nc1cccc(Oc2nc(Nc3ccc(N4CCN(C)CC4)cc3)nc3ccoc23)c1,BLK,enzyme activity,,,,< 0.000254
CN(Cc1cnc2nc(N)nc(N)c2n1)c1ccc(C(=O)N[C@@H](CCC(=O)O)C(=O)O)cc1,SLCO1B3,transporter uptake,radiometric,2 min,,0.498
CC1(C)NC(=O)N(c2ccc([N+](=O)[O-])c(C(F)(F)F)c2)C1=O,"Aldo-keto reductase family 1 member C3 (AKR1C3, Homo sapiens, UniProt P42330)",enzyme activity,,,,5
CONC(=O)c1cccc2c1cc(C)n2-c1nc2c(c(NCc3ccccc3)n1)CCCN2,VCP,enzyme activity,ADP detection,,,0.026
CCc1oc2ccccc2c1C(=O)c1cc(Br)c(O)c(Br)c1,SLC2A9,transporter uptake,,,oocytes,87.6
O=C(O[C@@H]1Cc2c(O)cc(O)cc2O[C@@H]1c1ccc(O)c(O)c1)c1cc(O)c(O)c(O)c1,P4HB,enzyme activity,fluorescence,,,> 500
CC(C)(/C=C(\C#N)C(=O)N1CCC[C@@H](n2nc(-c3ccc(Oc4ccccc4)cc3F)c3c(N)ncnc32)C1)N1CCN(C2COC2)CC1,BLK,enzyme activity,,,,0.000376
Oc1ccc(-c2nc(-c3ccncc3)c(-c3ccc(F)cc3)[nH]2)cc1,"Tau-tubulin kinase 2 (TTBK2, Homo sapiens, UniProt Q6IQ55)",enzyme activity,,,,3.62
Cc1cc2c(C(N)=O)cccc2n1-c1nc2c(c(NCc3ccccc3O)n1)CCCN2,VCP,enzyme activity,ADP detection,,,0.053
